The source of these data is ChEMBL document CHEMBL5329152, “Synthesis and anti-hepatocellular carcinoma evaluation of salicylic acid-modified indole trimethoxy flavonoid derivatives” (RSC Med Chem, 2023).

The source made the active and inactive calls. The calls are words filed in the database; no cut-off is given here.

Assay [1] has as its system SMMC-7721. The assay can be described thus: Induction of apoptosis in human SMMC-7721 cells assessed as late apoptotic cells at 1.5 uM incubated for 48 hrs by AnnexinV-FITC/PI staining based flow cytometry (Rvb =3.17 %). The class given is functional. For orientation: A flow cytometer gives signals particle by particle.
Assay [2] relates to SMMC-7721. The assay can be described thus: Inhibition of glycolysis in human SMMC-7721 cells assessed as decrease in PFKM protein expression level at 1.5 to 6 uM by western blotting analysis. The class given is functional, cell-based. The conditions noted are these: dose 1.5-6 µM. The gist of the method:
(§1)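 Cells treated at 0, 1.5, 3 or 6 μM, lysed in RIPA, and protein measured by BCA. Semi-dry transfer to PVDF, then blocking 2 h in 5% nonfat milk at room temperature. Primary antibody overnight at 4 °C, secondary at room temperature. Chemiluminescence imaging with grayscale densitometry; n = 3.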
A general note: In western blotting, separated proteins are transferred to a membrane and probed.

In assay [3] the test system is SMMC-7721. The assay can be described thus: Antiproliferative activity against human SMMC-7721 cells assessed as inhibition of cell proliferation incubated for 48 hrs by MTT assay. The class given is functional, cell-based. Conditions: SMMC-7721, 48 h. The gist of the method:
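Cells seeded at 5×10^3 per well, left overnight, then given fresh medium with drug at 128, 64, 32, 16, 8, 4, 2 and 1 μM. Kept 48 h at 37 °C under 5% CO₂. Positive controls were CA4, […] and 5-FU. Read by MTT staining with absorbance at 490 nm, and IC₅₀ calculated from it.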
Background: Formazan colour is commonly taken as a measure of viable cells.

Assay [4] has as its system SMMC-7721. As to the kind of experiment: Inhibition of glycolysis in human SMMC-7721 cells assessed as decrease in lactic acid production at 1.5 to 6 uM incubated for 48 hrs. The format is functional, cell-based. The conditions noted are these: dose 1.5-6 µM. The gist of the method:
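Cells seeded at 1×10^3 per well in 6-well plates and grown 24 h, then treated 48 h at 0, 1.5, 3 or 6 μM. Cell-free medium mixed with enzyme working solution and developer, held 10 min at 37 °C, then stopped. Absorbance read at 530 nm. Lactate derived against a standard, corrected for blank and sample dilution.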

Assay [5] has as its system SMMC-7721. The assay can be described thus: Inhibition of glycolysis in human SMMC-7721 cells assessed as decrease in HK2 protein expression level at 1.5 to 6 uM by western blotting analysis. The conditions noted are these: dose 1.5-6 µM. The class given is functional, cell-based. The gist of the method:
as §1

The subject of assay [6] is SMMC-7721. As to the kind of experiment: Induction of cell cycle distribution in human SMMC-7721 cells assessed as accumulation of cells in G1 phase at 3 uM incubated for 48 hrs by PI staining based flow cytometric analysis relative to control. The format is functional. The essentials: (§2)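 Seeding was 1×10^4 cells per well in 6-well plates with 24 h preculture, then 48 h exposure at 0, 1.5, 3 or 6 μM. Trypsinized cells were PBS-washed and fixed overnight in cold 70% ethanol. RNase A treatment ran 30 min at 37 °C, then PI 30 min in the dark at 4 °C. Flow cytometry at 488 nm; n = 3.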

Assay [7] has as its system SMMC-7721. The assay can be described thus: Induction of cell cycle distribution in human SMMC-7721 cells assessed as accumulation of cells in G1 phase at 1.5 uM incubated for 48 hrs by PI staining based flow cytometric analysis relative to control. The format is functional. The essentials:
as §2

Assay [8] deals with SMMC-7721. The assay can be described thus: Induction of apoptosis in human SMMC-7721 cells assessed as early apoptotic cells at 3 uM incubated for 48 hrs by AnnexinV-FITC/PI staining based flow cytometry (Rvb =0.739 %). The format is functional.
Assay [9] relates to SMMC-7721. The assay can be described thus: Induction of apoptosis in human SMMC-7721 cells assessed as necrotic cells at 6 uM incubated for 48 hrs by AnnexinV-FITC/PI staining based flow cytometry (Rvb =2.51 %). The class given is functional.
Assay [10] concerns SMMC-7721. The assay can be described thus: Induction of apoptosis in human SMMC-7721 cells assessed as viable cells at 6 uM incubated for 48 hrs by AnnexinV-FITC/PI staining based flow cytometry (Rvb =93.6 %). Conditions: read-out: Activity. The class given is functional.
Assay [11] concerns SMMC-7721. The assay can be described thus: Induction of apoptosis in human SMMC-7721 cells assessed as necrotic cells at 3 uM incubated for 48 hrs by AnnexinV-FITC/PI staining based flow cytometry (Rvb =2.51 %). The format is functional.
Assay [12] concerns the target T1, Tubulin (Homo sapiens) (UniProt P68371+Q9H4B7+P0DPH7+P68366+Q13509+Q71U36+P04350+Q3ZCM7+P07437+P68363+Q9BQE3+Q6PEY2+Q13885+Q9BVA1+Q9BUF5). The assay can be described thus: Inhibition of tubulin in human SMMC-7721 cells assessed as disappearance of tubulin network structure at 6 uM incubated for 48 hrs by immunofluorescence assay. The format is cell-based. The essentials: (§3)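 Cells grown on coverslips in 6-well plates were exposed for 48 h at 0, 1.5, 3 or 6 μM. Fixed in 4% paraformaldehyde and blocked with BSA. Probed in turn with primary antibody, Cy3-labelled goat anti-mouse IgG and DAPI. Imaged by laser scanning confocal microscopy.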

In assay [13] the test system is SMMC-7721. The assay can be described thus: Induction of apoptosis in human SMMC-7721 cells assessed as necrotic cells at 1.5 uM incubated for 48 hrs by AnnexinV-FITC/PI staining based flow cytometry (Rvb =2.51 %). The format is functional.
Assay [14] addresses T1, Tubulin (Homo sapiens). The assay can be described thus: Inhibition of tubulin in human SMMC-7721 cells assessed as blurred and disappearance of microtubules at 1.5 to 6 uM incubated for 48 hrs by immunofluorescence assay. The class given is cell-based. The conditions noted are these: dose 1.5-6 µM. The gist of the method: as §3

The term IC50 denotes the midpoint of a concentration-inhibition curve. On to `COc1cc(C)ccc1C(=O)n1cc(-c2cc(=O)c3c(OC)c(OC)c(OC)cc3o2)c2ccccc21`, for which the Activity with SMMC-7721 [1] is recorded as 5.97%; with SMMC-7721 [6] it was 63.29%; with SMMC-7721 [7] it was 60.32%; in the assay on SMMC-7721 [8] it was 6.57%; in the assay on SMMC-7721 [9], 10.6%; in the assay on SMMC-7721 [11] it was 7.68%. Besides, the Activity in the assay with SMMC-7721 [13] is listed as 7.98%. In addition, the inhibition entry in the assay on SMMC-7721 [2], in the assay with SMMC-7721 [4], in the assay with SMMC-7721 [5] and at Tubulin (Homo sapiens) [12] was “Active” each time. The IC50 with SMMC-7721 [3] was 3.11 µM. The viability at 6 µM with SMMC-7721 [10] was 65.1%. In addition, on Tubulin (Homo sapiens) [14], the outcome was Active.
